Where a SMILES comes first, the peptide text is derived from it.
Columns and labels:
Homo sapiens = organism: Homo sapiens; test: Selectivity ratio of EC50 for human OX2 receptor to EC50 for human OX1 receptor
Orexin receptor type 2 = target: T1, Orexin receptor type 2 (Homo sapiens, UniProt O43614); test: Agonist activity at human OX2 receptor overexpressed in CHO-RD-HGA16 cells assessed as calcium mobilization after 15 mins by fluorescence assay; format: functional, cell-based
T1 sequence (O43614 whole entry): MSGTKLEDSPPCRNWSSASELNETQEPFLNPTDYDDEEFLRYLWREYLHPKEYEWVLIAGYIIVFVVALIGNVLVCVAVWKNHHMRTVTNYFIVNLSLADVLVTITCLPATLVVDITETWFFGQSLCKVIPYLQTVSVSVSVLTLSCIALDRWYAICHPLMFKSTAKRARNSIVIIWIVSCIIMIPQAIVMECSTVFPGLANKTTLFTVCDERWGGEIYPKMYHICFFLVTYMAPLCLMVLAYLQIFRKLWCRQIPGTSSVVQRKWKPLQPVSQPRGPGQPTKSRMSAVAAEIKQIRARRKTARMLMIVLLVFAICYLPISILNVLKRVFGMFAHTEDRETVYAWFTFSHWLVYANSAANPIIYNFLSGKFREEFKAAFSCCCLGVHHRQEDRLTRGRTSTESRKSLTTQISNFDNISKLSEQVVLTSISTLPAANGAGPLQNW

[1] = target: T2, Orexin/Hypocretin receptor type 1 (Homo sapiens, UniProt O43613); test: Agonist activity at human OX1 receptor overexpressed in CHO-RD-HGA16 cells assessed as calcium mobilization after 15 mins by fluorescence assay; format: functional, cell-based
T2 sequence (O43613 whole entry): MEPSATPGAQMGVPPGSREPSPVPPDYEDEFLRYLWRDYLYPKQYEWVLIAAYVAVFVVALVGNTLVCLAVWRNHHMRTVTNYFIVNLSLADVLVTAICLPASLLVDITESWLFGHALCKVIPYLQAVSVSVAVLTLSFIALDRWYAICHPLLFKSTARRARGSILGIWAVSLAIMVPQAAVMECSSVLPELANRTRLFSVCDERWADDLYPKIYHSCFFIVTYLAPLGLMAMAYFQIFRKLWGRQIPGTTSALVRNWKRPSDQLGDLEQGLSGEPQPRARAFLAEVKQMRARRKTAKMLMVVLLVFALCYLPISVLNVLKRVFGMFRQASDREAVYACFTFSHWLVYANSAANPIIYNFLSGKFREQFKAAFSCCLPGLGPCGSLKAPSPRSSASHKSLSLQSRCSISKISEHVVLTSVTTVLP
In short: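 EC50 from 8-point half-log concentration-response curves. Values are means of at least three independent experiments in duplicate, with SEM, or means of two independent duplicate experiments.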

CC[C@H](C)[C@H](NC(=O)CNC(=O)[C@H](C)NC(=O)[C@H](C)NC(=O)[C@@H](Cc1cnc[nH]1)NC(=O)[C@H](CC(N)=O)NC(=O)CNC(=O)[C@H](C)NC(=O)CNC(=O)[C@H](Cc1cnc[nH]1)NC(=O)[C@H](CC(C)C)NC(=O)[C@H](CC(C)C)NC(=O)[C@H](CCC(=O)O)NC(=O)[C@@H](N)Cc1ccc(O)cc1)C(=O)N[C@@H](CC(C)C)C(=O)N[C@H](C(=O)N[C@@H](CC(C)C)C(N)=O)[C@@H](C)O
Ratio EC50 (Homo sapiens): 0.3
EC50 (Orexin receptor type 2): 1760 nM
EC50 [1]: 5700 nM

CC[C@H](C)[C@H](NC(=O)CNC(=O)[C@H](C)NC(=O)[C@@H](C)NC(=O)[C@H](Cc1cnc[nH]1)NC(=O)[C@H](CC(N)=O)NC(=O)CNC(=O)[C@H](C)NC(=O)CNC(=O)[C@H](Cc1cnc[nH]1)NC(=O)[C@H](CC(C)C)NC(=O)[C@H](CC(C)C)NC(=O)[C@H](CCC(=O)O)NC(=O)[C@@H](N)Cc1ccc(O)cc1)C(=O)N[C@@H](CC(C)C)C(=O)N[C@H](C(=O)N[C@@H](CC(C)C)C(N)=O)[C@@H](C)O
Ratio EC50 (Homo sapiens): 0.7
EC50 (Orexin receptor type 2): 1250 nM
EC50 [1]: 1900 nM

CC[C@H](C)[C@H](NC(=O)CNC(=O)[C@H](C)NC(=O)[C@H](C)NC(=O)[C@H](Cc1cnc[nH]1)NC(=O)[C@H](CC(N)=O)NC(=O)CNC(=O)[C@H](C)NC(=O)CNC(=O)[C@H](Cc1cnc[nH]1)NC(=O)[C@H](CC(C)C)NC(=O)[C@H](CC(C)C)NC(=O)[C@H](CCC(=O)O)NC(=O)[C@H](N)Cc1ccc(O)cc1)C(=O)N[C@@H](CC(C)C)C(=O)N[C@H](C(=O)N[C@@H](CC(C)C)C(N)=O)[C@@H](C)O
Ratio EC50 (Homo sapiens): 2.4
EC50 (Orexin receptor type 2): 3220 nM
EC50 [1]: 1360 nM

CC[C@H](C)[C@H](NC(=O)CNC(=O)[C@H](C)NC(=O)[C@H](C)NC(=O)[C@H](Cc1cnc[nH]1)NC(=O)[C@H](CC(N)=O)NC(=O)CNC(=O)[C@H](C)NC(=O)CNC(=O)[C@H](Cc1cnc[nH]1)NC(=O)[C@H](CC(C)C)NC(=O)[C@H](CC(C)C)NC(=O)[C@@H](CCC(=O)O)NC(=O)[C@@H](N)Cc1ccc(O)cc1)C(=O)N[C@@H](CC(C)C)C(=O)N[C@H](C(=O)N[C@@H](CC(C)C)C(N)=O)[C@@H](C)O
Ratio EC50 (Homo sapiens): 2.9
EC50 (Orexin receptor type 2): 2140 nM
EC50 [1]: 739 nM

CC[C@H](C)[C@H](NC(=O)CNC(=O)[C@H](C)NC(=O)[C@H](C)NC(=O)[C@H](Cc1cnc[nH]1)NC(=O)[C@H](CC(N)=O)NC(=O)CNC(=O)[C@H](C)NC(=O)CNC(=O)[C@H](Cc1cnc[nH]1)NC(=O)[C@H](CC(C)C)NC(=O)[C@@H](CC(C)C)NC(=O)[C@H](CCC(=O)O)NC(=O)[C@@H](N)Cc1ccc(O)cc1)C(=O)N[C@@H](CC(C)C)C(=O)N[C@H](C(=O)N[C@@H](CC(C)C)C(N)=O)[C@@H](C)O
Ratio EC50 (Homo sapiens): 0.5
EC50 (Orexin receptor type 2): 263 nM
EC50 [1]: 526 nM

CC[C@H](C)[C@H](NC(=O)CNC(=O)[C@H](C)NC(=O)[C@H](C)NC(=O)[C@H](Cc1cnc[nH]1)NC(=O)[C@H](CC(N)=O)NC(=O)CNC(=O)[C@H](C)NC(=O)CNC(=O)[C@H](Cc1cnc[nH]1)NC(=O)[C@@H](CC(C)C)NC(=O)[C@H](CC(C)C)NC(=O)[C@H](CCC(=O)O)NC(=O)[C@@H](N)Cc1ccc(O)cc1)C(=O)N[C@@H](CC(C)C)C(=O)N[C@H](C(=O)N[C@@H](CC(C)C)C(N)=O)[C@@H](C)O
Ratio EC50 (Homo sapiens): 0.3
EC50 (Orexin receptor type 2): 156 nM
EC50 [1]: 535 nM

CC[C@H](C)[C@H](NC(=O)CNC(=O)[C@H](C)NC(=O)[C@H](C)NC(=O)[C@H](Cc1cnc[nH]1)NC(=O)[C@H](CC(N)=O)NC(=O)CNC(=O)[C@H](C)NC(=O)CNC(=O)[C@@H](Cc1cnc[nH]1)NC(=O)[C@H](CC(C)C)NC(=O)[C@H](CC(C)C)NC(=O)[C@H](CCC(=O)O)NC(=O)[C@@H](N)Cc1ccc(O)cc1)C(=O)N[C@@H](CC(C)C)C(=O)N[C@H](C(=O)N[C@@H](CC(C)C)C(N)=O)[C@@H](C)O
Ratio EC50 (Homo sapiens): 0.4
EC50 (Orexin receptor type 2): 610 nM
EC50 [1]: 1560 nM

CC[C@H](C)[C@H](NC(=O)CNC(=O)[C@H](C)NC(=O)[C@H](C)NC(=O)[C@H](Cc1cnc[nH]1)NC(=O)[C@H](CC(N)=O)NC(=O)CNC(=O)[C@@H](C)NC(=O)CNC(=O)[C@H](Cc1cnc[nH]1)NC(=O)[C@H](CC(C)C)NC(=O)[C@H](CC(C)C)NC(=O)[C@H](CCC(=O)O)NC(=O)[C@@H](N)Cc1ccc(O)cc1)C(=O)N[C@@H](CC(C)C)C(=O)N[C@H](C(=O)N[C@@H](CC(C)C)C(N)=O)[C@@H](C)O
Ratio EC50 (Homo sapiens): 0.6
EC50 (Orexin receptor type 2): 1920 nM
EC50 [1]: 3070 nM

CC[C@H](C)[C@H](NC(=O)CNC(=O)[C@H](C)NC(=O)[C@H](C)NC(=O)[C@H](Cc1cnc[nH]1)NC(=O)[C@H](CC(N)=O)NC(=O)CNC(=O)[C@H](C)NC(=O)CNC(=O)[C@H](Cc1cnc[nH]1)NC(=O)[C@H](CC(C)C)NC(=O)[C@H](CC(C)C)NC(=O)[C@H](CCC(=O)O)NC(=O)[C@@H](N)Cc1ccc(O)cc1)C(=O)N[C@@H](CC(C)C)C(=O)N[C@H](C(=O)N[C@@H](CC(C)C)C(N)=O)[C@@H](C)O
EC50 (Orexin receptor type 2): 187 nM
EC50 [1]: 8.29 nM

CC[C@H](C)[C@H](NC(=O)CNC(=O)[C@H](C)NC(=O)[C@H](C)NC(=O)[C@H](Cc1c[nH]cn1)NC(=O)[C@H](CC(N)=O)NC(=O)CNC(=O)[C@H](C)NC(=O)CNC(=O)[C@H](Cc1c[nH]cn1)NC(=O)[C@H](CC(C)C)NC(=O)[C@H](CC(C)C)NC(=O)[C@H](CCC(=O)O)NC(=O)[C@@H](N)Cc1ccc(O)cc1)C(=O)N[C@@H](CC(C)C)C(=O)N[C@H](C(=O)N[C@@H](CC(C)C)C(N)=O)[C@@H](C)O
Ratio EC50 (Homo sapiens): 23

CC[C@H](C)[C@H](NC(=O)CNC(=O)[C@H](C)NC(=O)[C@H](C)NC(=O)[C@H](Cc1cnc[nH]1)NC(=O)[C@H](CC(N)=O)NC(=O)CNC(=O)[C@H](C)NC(=O)CNC(=O)[C@H](Cc1cnc[nH]1)NC(=O)[C@H](CC(C)C)NC(=O)[C@H](CC(C)C)NC(=O)[C@H](CCC(=O)O)NC(=O)[C@H](C)N)C(=O)N[C@@H](CC(C)C)C(=O)N[C@H](C(=O)N[C@@H](CC(C)C)C(N)=O)[C@@H](C)O (H-AELLHGAGNHAAGILTL-NH2)
Ratio EC50 (Homo sapiens): 2.5
EC50 (Orexin receptor type 2): 4820 nM
EC50 [1]: 1910 nM

CC[C@H](C)[C@H](NC(=O)CNC(=O)[C@H](C)NC(=O)[C@H](C)NC(=O)[C@H](Cc1c[nH]cn1)NC(=O)[C@H](CC(N)=O)NC(=O)CNC(=O)[C@H](C)NC(=O)CNC(=O)[C@H](Cc1c[nH]cn1)NC(=O)[C@H](CC(C)C)NC(=O)[C@@H](N)CC(C)C)C(=O)N[C@@H](CC(C)C)C(=O)N[C@H](C(=O)N[C@@H](CC(C)C)C(N)=O)[C@@H](C)O (H-LLHGAGNHAAGILTL-NH2)
Ratio EC50 (Homo sapiens): 0.7
EC50 (Orexin receptor type 2): 947 nM
EC50 [1]: 1380 nM

CC[C@H](C)[C@H](NC(=O)CNC(=O)[C@H](C)NC(=O)[C@H](C)NC(=O)[C@H](Cc1cnc[nH]1)NC(=O)[C@H](CC(N)=O)NC(=O)CNC(=O)[C@H](C)NC(=O)CNC(=O)[C@H](Cc1cnc[nH]1)NC(=O)[C@H](CC(C)C)NC(=O)[C@H](CC(C)C)NC(=O)[C@H](CCC(=O)O)NC(=O)[C@@H]1CCCN1)C(=O)N[C@@H](CC(C)C)C(=O)N[C@H](C(=O)N[C@@H](CC(C)C)C(N)=O)[C@@H](C)O (H-PELLHGAGNHAAGILTL-NH2)
Ratio EC50 (Homo sapiens): 2.4
EC50 (Orexin receptor type 2): 3250 nM
EC50 [1]: 1370 nM

CC[C@H](C)[C@H](NC(=O)CNC(=O)[C@H](C)NC(=O)[C@H](C)NC(=O)[C@H](Cc1cnc[nH]1)NC(=O)[C@H](CC(N)=O)NC(=O)CNC(=O)[C@H](C)NC(=O)CNC(=O)[C@H](Cc1cnc[nH]1)NC(=O)[C@H](CC(C)C)NC(=O)[C@H](CC(C)C)NC(=O)[C@H](CCC(=O)O)NC(=O)[C@H](Cc1ccc(O)cc1)NC(=O)[C@H](CC(C)C)NC(=O)[C@@H](N)CCCNC(=N)N)C(=O)N[C@@H](CC(C)C)C(=O)N[C@H](C(=O)N[C@@H](CC(C)C)C(N)=O)[C@@H](C)O (H-RLYELLHGAGNHAAGILTL-NH2)
EC50 (Orexin receptor type 2): 976 nM
EC50 [1]: 64 nM

CC[C@H](C)[C@H](NC(=O)CNC(=O)[C@H](C)NC(=O)[C@H](C)NC(=O)[C@H](Cc1c[nH]cn1)NC(=O)[C@H](CC(N)=O)NC(=O)CNC(=O)[C@H](C)NC(=O)CNC(=O)[C@H](Cc1c[nH]cn1)NC(=O)[C@H](CC(C)C)NC(=O)[C@H](CC(C)C)NC(=O)[C@H](CCC(=O)O)NC(=O)[C@H](Cc1ccc(O)cc1)NC(=O)[C@H](CC(C)C)NC(=O)[C@@H](N)CCCN=C(N)N)C(=O)N[C@@H](CC(C)C)C(=O)N[C@H](C(=O)N[C@@H](CC(C)C)C(N)=O)[C@@H](C)O (H-RLYELLHGAGNHAAGILTL-NH2)
Ratio EC50 (Homo sapiens): 15
